The results in this text go back to ChEMBL document CHEMBL1143580 (J Med Chem, 2005).

pKi: −log10 of the molar value.

Usually pKi stands for the negative decadic logarithm of the Ki, by convention in mol/L. Read a low pKi as a large Ki. Broadly, the inhibition is the relative decrease from the control value, in per cent. Higher therefore signals a strong effect.

For experiment [1], the species on record is Rattus norvegicus. Description: Amount of cGMP level in rat neostriatal membranes after incubation at 10 uM. In kind it is functional. Put shortly: (§1)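 Rat striatal membranes in 0.1 M phosphate buffer pH 7.0 with MgCl2 and 2.25 mM IBMX at 37 °C; reaction started with 54 µM GTP, 60 min at 37 °C; compounds at 0.1, 1.0, 10 µM. Stopped with HCl, boiled 5 min, centrifuged, filtered; cGMP measured by reverse-phase HPLC at 254 nm against standards, confirmed by cGMP EIA; mean ± SEM of triplicates.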

The species entered for experiment [2] is Rattus norvegicus. Briefly: Amount of cGMP level in rat neostriatal membranes after incubation at 0.1 uM. In kind it is functional. Put shortly:
as §1

For experiment [3], the species on record is Rattus norvegicus. Description: Amount of cGMP level in rat neostriatal membranes after incubation at 1.0 uM. In kind it is functional. Put shortly:
as §1

The nature of experiment [4]: Inhibitory constant for [3H]YM-09151-2 binding to Dopamine receptor D2-like in porcine striatal membranes. In kind it is cell membranes, Sus scrofa, Striatum, Membrane.
Experiment [5] is filed under the species Rattus norvegicus. Briefly: Amount of cAMP level in rat neostriatal membranes after incubation at 1 uM. In kind it is functional. Put shortly: (§2)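 Rat striatal membranes; adenylyl cyclase reaction in 0.1 M Tris-HCl pH 8.3, 10 mM MgCl2, 0.1 M KCl, 37 °C, 60 min; compounds at 1, 10, 100 µM. Stopped with HCl (final 0.01 M) plus 5 min boiling, centrifuged, filtered. cAMP quantified by reverse-phase HPLC at 254 nm against standards, confirmed by cAMP EIA; pmol/mg protein, mean ± SEM of triplicates.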
Background: cAMP levels reflect the balance of adenylyl cyclase and phosphodiesterase activity.

The species named for experiment [6] is Rattus norvegicus. Briefly: Amount of cAMP level in rat neostriatal membranes after incubation at 10 uM. In kind it is functional. Put shortly:
as §2

Experiment [7] is filed under the species Rattus norvegicus. Briefly: Amount of cAMP level in rat neostriatal membranes after incubation at 100 uM. In kind it is functional. Put shortly: as §2
Experiment [8] is filed under the species Rattus norvegicus. Briefly: Amount of cGMP in rat neostriatal membranes after incubation at 10 uM. In kind it is functional. Put shortly:
as §1

The species named for experiment [9] is Rattus norvegicus. Description: Amount of cGMP in rat neostriatal membranes after incubation at 0.1 uM. Format: functional. Put shortly:
as §1

The species named for experiment [10] is Rattus norvegicus. Briefly: Amount of cGMP in rat neostriatal membranes after incubation at 1.0 uM. Format: functional. Put shortly:
as §1

The nature of experiment [11]: Inhibitory constant for Dopamine receptor D1-like.
Experiment [12] in a line: Inhibitory constant for Dopamine receptor D2-like.
The species entered for experiment [13] is Rattus norvegicus. Briefly: Decrease of basal cAMP concentration mediated by striatal adenylyl cyclase activity in rat neostriatal membrane at 100 uM. In kind it is functional. Put shortly: as §2
The target in experiment [14] is Adenylate cyclase type 2 (Rattus norvegicus) (UniProt P26769). Briefly: Inhibition of basal striatal adenylyl cyclase activity in rat neostriatal membrane at 100 uM. Format: functional, cell membranes. Put shortly:
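Rat striatal membranes incubated 60 min at 37 °C in 0.1 M Tris-HCl pH 8.3, 10 mM MgCl2, 0.1 M KCl. Reaction stopped with HCl (0.01 M final) and 5 min boiling. Filtered supernatant analysed for cAMP by reverse-phase HPLC at 254 nm against standards, confirmed by cAMP EIA. Tested at 1, 10 and 100 µM. Triplicates reported as mean ± SEM.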

The nature of experiment [15]: Inhibitory constant for [3H]YM-09151-2 binding to Dopamine receptor D2-like in porcine striatal membranes; NA= not active until 1e-5M. Format: cell membranes, Sus scrofa.

Chain of Adenylate cyclase type 2 (Rattus norvegicus) (P26769 whole entry): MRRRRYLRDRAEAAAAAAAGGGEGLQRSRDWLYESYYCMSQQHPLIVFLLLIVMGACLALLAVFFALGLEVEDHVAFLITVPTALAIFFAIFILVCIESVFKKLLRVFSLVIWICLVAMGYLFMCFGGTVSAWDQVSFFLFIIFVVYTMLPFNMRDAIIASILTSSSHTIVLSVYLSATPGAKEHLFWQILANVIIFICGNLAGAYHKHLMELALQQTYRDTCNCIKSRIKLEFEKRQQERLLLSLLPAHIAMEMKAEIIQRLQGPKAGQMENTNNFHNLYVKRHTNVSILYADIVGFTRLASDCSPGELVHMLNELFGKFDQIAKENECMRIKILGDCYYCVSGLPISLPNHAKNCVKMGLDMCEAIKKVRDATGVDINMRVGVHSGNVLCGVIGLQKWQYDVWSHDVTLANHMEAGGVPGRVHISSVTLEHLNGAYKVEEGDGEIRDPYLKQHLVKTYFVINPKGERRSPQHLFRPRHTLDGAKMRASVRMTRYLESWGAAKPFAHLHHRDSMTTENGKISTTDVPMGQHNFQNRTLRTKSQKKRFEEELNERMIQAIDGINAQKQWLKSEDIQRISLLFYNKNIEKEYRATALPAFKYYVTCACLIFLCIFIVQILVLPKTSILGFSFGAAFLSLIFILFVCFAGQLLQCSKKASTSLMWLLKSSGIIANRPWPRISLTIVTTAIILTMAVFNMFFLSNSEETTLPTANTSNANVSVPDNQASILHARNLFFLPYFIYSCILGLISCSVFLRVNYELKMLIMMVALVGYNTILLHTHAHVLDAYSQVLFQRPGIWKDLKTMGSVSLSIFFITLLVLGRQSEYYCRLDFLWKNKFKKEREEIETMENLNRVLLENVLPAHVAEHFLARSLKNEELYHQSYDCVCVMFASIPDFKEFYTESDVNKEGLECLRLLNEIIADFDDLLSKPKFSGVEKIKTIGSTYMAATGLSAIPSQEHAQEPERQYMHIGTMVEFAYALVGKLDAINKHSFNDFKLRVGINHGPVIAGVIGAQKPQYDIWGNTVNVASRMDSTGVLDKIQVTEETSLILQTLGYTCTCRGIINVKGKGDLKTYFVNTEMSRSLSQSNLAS

In the case of `CCN1CCCC1CNC(=O)c1cc(S(N)(=O)=O)ccc1OC` (stereo not drawn), the cGMP content (pmol/mg protein) in the experiment filed under Rattus norvegicus [1] was 17.7; in the experiment filed under Rattus norvegicus [2], 12.5; in the experiment listed under Rattus norvegicus [3] it was 17.3.
In [4], `CCCN(CCC)[C@@H]1Cc2cc(OC)c(F)cc2[C@H]1c1ccccc1` gave a pKi of 6.26.
The same measure, in the same setting: next, `COc1cc2c(cc1F)C[C@@H](N)[C@@H]2c1ccccc1`: 4.77; `CN[C@@H]1Cc2cc(O)c(F)cc2[C@H]1c1ccccc1`: 5.37.
Regarding `NCCc1ccc(O)c(O)c1`, the cAMP content (pmol/mg protein) in the experiment filed under Rattus norvegicus [5] was 95.1; in the experiment listed under Rattus norvegicus [6], 89.8; in the experiment filed under Rattus norvegicus [7] it was 85.6. Also, the cGMP content (pmol/mg protein) in the experiment filed under Rattus norvegicus [1] came to 4.02; in the experiment listed under Rattus norvegicus [2], 11.7; in the experiment filed under Rattus norvegicus [3], 6.15.
In experiment [4], `N[C@@H]1Cc2cc(F)c(O)cc2[C@H]1c1ccccc1` had a pKi of 4.72.
The molecule `CN[C@@H]1Cc2cc(OC)c(F)cc2[C@H]1c1ccccc1` had a pKi in [4] of 5.51.
Consider `CN1CCc2cc(Cl)c(O)cc2[C@@H](c2ccccc2)C1`, for which the figures for the cGMP content (pmol/mg protein) in the experiment listed under Rattus norvegicus [8], in the experiment listed under Rattus norvegicus [9] and in the experiment filed under Rattus norvegicus [10] were 6.15, 11.5 and 6.62, respectively.
`CN1CCc2cc(F)c(O)cc2C1C1(c2ccccc2Cl)CC1` (stereo not drawn): the negative-log Ki (pKi) in [11] was 9.74; in experiment [12], 6.35.
`COc1cc2c(cc1F)[C@@H](c1ccccc1)[C@H](N)C2`: the pKi in experiment [4] is 4.92.
The same measure, in the same setting: next, `CCCN(CCC)[C@@H]1Cc2cc(O)c(F)cc2[C@H]1c1ccccc1`: 4.92.
In the case of `CCCN(C)[C@@H]1Cc2cc(F)c(O)cc2[C@H]1c1ccccc1`, the figures for the cAMP content (pmol/mg protein) in the experiment listed under Rattus norvegicus [5], in the experiment listed under Rattus norvegicus [6] and in the experiment listed under Rattus norvegicus [7] were 103, 93 and 74.4, respectively. In addition, the cGMP content (pmol/mg protein) in the experiment listed under Rattus norvegicus [1] is 1.78; in the experiment listed under Rattus norvegicus [2], 10.9; in the experiment listed under Rattus norvegicus [3], 5.79. This molecule also had a Decrease in the experiment listed under Rattus norvegicus [13] of 30%. Also, the pKi in experiment [4] is 6.19.
On to `COc1cc2c(cc1F)[C@@H](c1ccccc1)[C@H](N(C)C)C2`, for which, in experiment [4], the pKi is 5.37.
As for `C=CCN(C)[C@@H]1Cc2cc(O)c(F)cc2[C@H]1c1ccccc1`, in [4], the pKi was 6.19. Compared with the last molecule, the pKi is 0.82 log units higher.
Turning to `CCCN(CCc1ccccc1)CCc1cccc(O)c1`, the values for the cAMP content (pmol/mg protein) in the experiment filed under Rattus norvegicus [5], in the experiment listed under Rattus norvegicus [6] and in the experiment filed under Rattus norvegicus [7] were 104, 93.1 and 79.3, respectively. The inhibition in experiment [14] turned out to be 25%. Besides, the cGMP content (pmol/mg protein) in the experiment filed under Rattus norvegicus [1] turned out to be 3.78; in the experiment listed under Rattus norvegicus [2], 10.4; in the experiment filed under Rattus norvegicus [3], 7.45.
With `CCCN(C)[C@@H]1Cc2cc(F)c(OC)cc2[C@H]1c1ccccc1`, the cGMP content (pmol/mg protein) in the experiment listed under Rattus norvegicus [1] was 3.9; in the experiment listed under Rattus norvegicus [2], 10.4; in the experiment listed under Rattus norvegicus [3] it was 6.86. This molecule had a negative-log Ki (pKi) in [4] of 6.32.
As for `C=CCN(C)[C@@H]1Cc2cc(OC)c(F)cc2[C@H]1c1ccccc1`, the pKi in [4] is 6.51.
For `CCCN(C)[C@@H]1Cc2cc(O)c(F)cc2[C@H]1c1ccccc1`, the results for the cGMP content (pmol/mg protein) in the experiment filed under Rattus norvegicus [1], in the experiment filed under Rattus norvegicus [2] and in the experiment listed under Rattus norvegicus [3] were 5.56, 11.5 and 7.45, respectively. In addition, in experiment [4], the pKi was 6.62.
As to `CCCN(CCC)[C@@H]1Cc2cc(F)c(O)cc2[C@H]1c1ccccc1`, the cGMP content (pmol/mg protein) in the experiment filed under Rattus norvegicus [1] was 4.37; in the experiment listed under Rattus norvegicus [2], 11.6; in the experiment filed under Rattus norvegicus [3] it was 7.32. Also, the pKi in experiment [4] was 6.04.
`N[C@@H]1Cc2cc(O)c(F)cc2[C@H]1c1ccccc1` gave a negative-log Ki (pKi) in [4] of 4.82.
On the same count and under the same terms, next, `CN(C)[C@@H]1Cc2cc(F)c(O)cc2[C@H]1c1ccccc1`: 5.35.
In [4], `C=CCN(C)[C@@H]1Cc2cc(F)c(O)cc2[C@H]1c1ccccc1` had a negative logarithm of the Ki (pKi) of 6.02. Against the preceding molecule, the pKi is 0.67 log units higher.
As to `Oc1cc2c(cc1O)C(c1ccccc1)CNCC2` (stereo not drawn), the cGMP content (pmol/mg protein) in the experiment listed under Rattus norvegicus [1] amounted to 18.2; in the experiment listed under Rattus norvegicus [2], 12.4; in the experiment listed under Rattus norvegicus [3], 17.4.
Take `C=CCN(C)[C@@H]1Cc2cc(F)c(OC)cc2[C@H]1c1ccccc1`: in experiment [4], the pKi was 6.19.
On the same count and under the same terms, the figure for `CN[C@@H]1Cc2cc(F)c(OC)cc2[C@H]1c1ccccc1` is 5.59.
Take `CCCN(CCC)[C@@H]1Cc2cc(F)c(OC)cc2[C@H]1c1ccccc1`: the cGMP content (pmol/mg protein) was 5.79 in the experiment listed under Rattus norvegicus [1], 10.6 in the experiment filed under Rattus norvegicus [2] and 6.97 in the experiment filed under Rattus norvegicus [3]. This molecule gave a pKi in [4] of 6.77.
Molecule `COc1cc2c(cc1F)C[C@@H](N(C)C)[C@@H]2c1ccccc1` gave a pKi in [4] of 5.72.
In the case of `Br.CN(C)[C@@H]1Cc2cc(O)c(F)cc2[C@H]1c1ccccc1`, the Ki result in experiment [15] was “Not Active”.
As to `CCCN(C)[C@@H]1Cc2cc(OC)c(F)cc2[C@H]1c1ccccc1`, the cAMP content (pmol/mg protein) is 105 in the experiment filed under Rattus norvegicus [5], 103 in the experiment listed under Rattus norvegicus [6] and 84.6 in the experiment listed under Rattus norvegicus [7]. Moreover, the cGMP content (pmol/mg protein) worked out at 3.78 in the experiment listed under Rattus norvegicus [1], 11.2 in the experiment filed under Rattus norvegicus [2] and 4.96 in the experiment listed under Rattus norvegicus [3]. Further, in experiment [4], the pKi is 6.57.
In turn, `CN[C@@H]1Cc2cc(F)c(O)cc2[C@H]1c1ccccc1` had a pKi in [4] of 5.29.
